Assay results reported in ChEMBL document CHEMBL3217465, “Development of a phosphatase-resistant, L-tyrosine derived LPA1/LPA3 dual antagonist” (Medchemcomm, 2011).
The source made the active and inactive calls. The rule behind the calls is not given here.

Columns and labels:
[1] = biological target: T1, Lysophosphatidic acid receptor 3 (Homo sapiens, UniProt Q9UBY5); assay: (§1) Competitive antagonist activity at N-terminal 3XHA-tagged human LPA3 receptor overexpressed in CHO cells assessed as inhibition of LPA-induced [35S]GTPgammaS binding by liquid scintillation counting; assay type: functional, cell-based
T1 sequence (Q9UBY5 whole entry): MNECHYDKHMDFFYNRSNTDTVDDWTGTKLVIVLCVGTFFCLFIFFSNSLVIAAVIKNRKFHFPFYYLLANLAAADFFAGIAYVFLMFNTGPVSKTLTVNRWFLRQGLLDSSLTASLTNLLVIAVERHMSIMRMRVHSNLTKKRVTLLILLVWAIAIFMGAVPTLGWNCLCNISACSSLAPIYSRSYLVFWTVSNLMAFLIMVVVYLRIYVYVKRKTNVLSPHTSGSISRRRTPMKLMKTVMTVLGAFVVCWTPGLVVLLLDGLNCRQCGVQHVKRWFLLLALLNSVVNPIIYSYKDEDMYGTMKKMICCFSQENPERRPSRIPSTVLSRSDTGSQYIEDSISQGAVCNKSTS
How it was run: (§2)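 GTP[γ-³⁵S] binding was measured in membrane fractions containing hLPA1 or hLPA3 from over-expressing CHO cells. LPA concentration-effect curves were run at increasing antagonist concentrations, and Schild analysis was derived from these curves.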

[2] = biological target: Lysophosphatidic acid receptor 1 (Homo sapiens, UniProt Q92633); assay: Competitive antagonist activity at human LPA1 receptor overexpressed in CHO cells assessed as inhibition of LPA-induced [35S]GTPgammaS binding by liquid scintillation counting; assay type: functional, cell-based; how it was run: as §2
Sequence of Lysophosphatidic acid receptor 1 (Q92633 whole entry): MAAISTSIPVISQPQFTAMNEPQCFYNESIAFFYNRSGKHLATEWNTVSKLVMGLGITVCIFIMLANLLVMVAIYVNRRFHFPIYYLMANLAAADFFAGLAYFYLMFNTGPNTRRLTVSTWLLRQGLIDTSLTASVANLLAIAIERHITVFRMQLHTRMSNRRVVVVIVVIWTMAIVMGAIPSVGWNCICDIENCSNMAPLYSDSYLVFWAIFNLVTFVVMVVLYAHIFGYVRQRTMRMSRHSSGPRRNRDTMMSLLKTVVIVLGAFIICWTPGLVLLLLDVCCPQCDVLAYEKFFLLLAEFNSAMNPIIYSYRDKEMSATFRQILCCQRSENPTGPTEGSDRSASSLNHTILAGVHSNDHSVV

[3] = biological target: T2, Lysophosphatidic acid receptor 3 (Homo sapiens) (UniProt Q9UBY5); assay: as §1; assay type: functional, cell-based; how it was run: as §2
T2 sequence (whole entry): T1 sequence (Q9UBY5 whole entry)

[4] = Half life in Wistar rat at 20 mg/kg, iv by LC-MS/MS analysis; assay type: ADME, organism-based; set-up: dose 20 mg/kg, route intravenous; conditions: in vivo
[5] = biological target: Lysophosphatidic acid receptor 2 (Homo sapiens) (UniProt Q9HBW0); assay: Antagonist activity at LPAR2 receptor (unknown origin) assessed as inhibition of LPA-induced [35S]GTPgammaS binding by liquid scintillation counting; assay type: functional
Sequence of Lysophosphatidic acid receptor 2 (Homo sapiens) (Q9HBW0 whole entry): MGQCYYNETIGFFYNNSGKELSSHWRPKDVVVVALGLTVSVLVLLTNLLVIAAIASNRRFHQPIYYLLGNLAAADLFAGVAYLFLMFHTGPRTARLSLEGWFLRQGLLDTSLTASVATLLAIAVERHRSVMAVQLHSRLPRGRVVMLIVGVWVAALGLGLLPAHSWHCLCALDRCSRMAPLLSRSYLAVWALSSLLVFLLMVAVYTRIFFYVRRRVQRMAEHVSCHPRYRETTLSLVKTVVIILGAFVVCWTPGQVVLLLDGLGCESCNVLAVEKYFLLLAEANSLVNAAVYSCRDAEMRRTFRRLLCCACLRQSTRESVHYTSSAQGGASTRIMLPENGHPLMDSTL

[6] = biological target: T3, Lysophosphatidic acid receptor 3 (Rattus norvegicus) (UniProt Q8K5E0); assay: Antagonist activity at LPAR3 in rat glioma C62B cells assessed as inhibition of LPA3 agonist-induced reduction in isoproterenol-stimulated [3H]cAMP accumulation by liquid scintillation counting; assay type: functional, cell-based
T3 sequence (whole entry): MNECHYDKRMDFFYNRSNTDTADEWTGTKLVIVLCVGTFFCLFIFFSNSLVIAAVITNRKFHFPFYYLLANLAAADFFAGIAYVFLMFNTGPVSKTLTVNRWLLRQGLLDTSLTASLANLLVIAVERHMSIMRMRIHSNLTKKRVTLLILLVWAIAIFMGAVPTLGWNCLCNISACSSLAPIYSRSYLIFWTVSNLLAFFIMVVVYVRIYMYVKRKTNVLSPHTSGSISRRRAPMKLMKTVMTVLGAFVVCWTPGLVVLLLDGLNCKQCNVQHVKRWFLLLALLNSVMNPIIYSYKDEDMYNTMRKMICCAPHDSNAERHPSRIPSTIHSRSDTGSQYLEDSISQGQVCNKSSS

[7] = biological target: Lysophosphatidic acid receptor 1/lysophosphatidic acid receptor 3 (Rattus norvegicus, UniProt Q8K5E0+P61794); assay: Antagonist activity at LPAR1/LPAR3 in rat glioma C62B cells assessed as inhibition of LPA-induced reduction in isoproterenol-stimulated [3H]cAMP accumulation by liquid scintillation counting; assay type: functional, cell-based
How it was run: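 C62B cells were grown to confluence and labelled with [³H]adenine for 1 h to label ATP pools. They were then stimulated for 2 min with isoproterenol (10 μM), with or without 18:1 LPA (100 nM), and with or without antagonist. Antagonist was given at increasing concentrations to obtain dose-response curves of the block of LPA inhibition of cAMP accumulation.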

A-431 = assay: Antagonist activity at LPA receptor in human A431 cells assessed as inhibition of LPA-induced intracellular calcium mobilization at 10 uM by Fluo-3 AM-staining based FLIPR assay; assay type: cell-based
How it was run: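 A431 human epithelial carcinoma cells, which express LPA1–3 receptor mRNAs, were tested with the test compound at a single concentration of 10 μM against a single concentration of 1-oleoyl LPA. The read-out was inhibition of LPA-induced intracellular calcium release.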

| SMILES | Ki [1] [nM] | Ki [2] [nM] | inhibition [3] | inhibition [2] | inhibition (A-431) | other results |
| --- | --- | --- | --- | --- | --- | --- |
| CCCCCCCCCCCCCCCCCC(=O)N[C@@H](COP(=O)(O)O)Cc1ccc(OCc2cc(OCC(F)(F)F)ccn2)cc1 | 48 | 84 |  |  |  |  |
| Cc1noc(-c2ccc(CSCCC(=O)O)cc2)c1NC(=O)OC(C)c1ccccc1Cl (stereo not given) |  |  | Active | Active |  |  |
| CCCCCCCCCCCCCCCC(=O)N[C@@H](/C=C/P(=O)(O)O)Cc1ccc(OCc2cc(OCC(F)(F)F)ccn2)cc1 | 512 | 143 | Dose-dependent effect | Dose-dependent effect | Active | half-life [4]: 1.5 h; inhibition [5]: inactive; inhibition [6]: Dose-dependent effect; Ki [7]: 11 nM |
| CCCCCCCCCCCCCCCC(=O)N[C@H](Cc1ccc(OCc2cc(OCC(F)(F)F)ccn2)cc1)CC(F)P(=O)(O)O (stereo not given in full) |  |  |  |  | Active |  |
| CCCCCCCCCCCCCCCC(=O)N[C@@H](/C=C(\F)P(=O)(O)O)Cc1ccc(OCc2cc(OCC(F)(F)F)ccn2)cc1 |  |  |  |  | Active |  |
